The source of these data is ChEMBL document CHEMBL4627266, “Design and biological evaluation of a novel type of potential multi-targeting antimicrobial sulfanilamide hybrids in combination of pyrimidine and azoles” (Bioorg Med Chem Lett, 2020).

Data set [1] has as its system Staphylococcus aureus. As to the kind of experiment: Antibacterial activity against methicillin-resistant Staphylococcus aureus by two fold serial microbroth dilution method. The data set is classed as functional. A digest of the protocol:
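Two-fold serial microbroth dilution in microdilution plates, run per CLSI, with clinical antibacterial drugs as positive controls. The MRSA strain was a drug-resistant clinical isolate from infected patients. MIC (μg/mL) was read as the lowest concentration giving complete inhibition of visible bacterial growth.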
(In general: Broth dilution looks for growth in wells or tubes with falling amounts of substance.)

The subject of data set [2] is Staphylococcus aureus. Briefly: Antibacterial activity against Staphylococcus aureus by two fold serial microbroth dilution method. The data set is classed as functional. A digest of the protocol:
(§1)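 Two-fold serial dilution in microdilution plates (micro broth dilution) following CLSI. Panel includes clinical drug-resistant isolates and ATCC reference strains. Clinical drugs were run as positive controls.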

In data set [3] the test system is Staphylococcus aureus. Briefly: Antibacterial activity against Staphylococcus aureus ATCC 25923 by two fold serial microbroth dilution method. The data set is classed as functional. A digest of the protocol: as §1
Data set [4] deals with Enterococcus faecalis. As to the kind of experiment: Antibacterial activity against Enterococcus faecalis by two fold serial microbroth dilution method. The data set is classed as functional. Put shortly: as §1
The subject of the next data set is Klebsiella pneumoniae. Briefly: Antibacterial activity against Klebsiella pneumoniae by two fold serial microbroth dilution method. The data set is classed as functional. A digest of the protocol: as §1
Data set [5] has as its system Escherichia coli. As to the kind of experiment: Antibacterial activity against Escherichia coli by two fold serial microbroth dilution method. The data set is classed as functional. Put shortly: as §1
The subject of data set [6] is Escherichia coli. As to the kind of experiment: Antibacterial activity against Escherichia coli ATCC 25922 by two fold serial microbroth dilution method. The data set is classed as functional. A digest of the protocol:
as §1

Data set [7] deals with Pseudomonas aeruginosa. As to the kind of experiment: Antibacterial activity against Pseudomonas aeruginosa by two fold serial microbroth dilution method. The data set is classed as functional. A digest of the protocol:
as §1

The subject of data set [8] is Pseudomonas aeruginosa. Briefly: Antibacterial activity against Pseudomonas aeruginosa ATCC 27853 by two fold serial microbroth dilution method. The data set is classed as functional. Put shortly:
as §1

The next data set has as its system Acinetobacter baumannii. Briefly: Antibacterial activity against Acinetobacter baumannii by two fold serial microbroth dilution method. The data set is classed as functional. A digest of the protocol:
as §1

Data set [9] deals with Staphylococcus aureus. As to the kind of experiment: Antibacterial activity against Staphylococcus aureus ATCC 29213 by two fold serial microbroth dilution method. The data set is classed as functional. Put shortly:
as §1

For a further data set, the system named is Candida albicans. As to the kind of experiment: Antifungal activity against Candida albicans by two fold serial microbroth dilution method. The data set is classed as functional. A digest of the protocol: (§2)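 Antifungal MIC by two-fold serial dilution following CLSI, with a clinical drug as positive control. Panel includes clinical drug-resistant fungal isolates.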

Another data set has as its system Candida tropicalis. Briefly: Antifungal activity against Candida tropicalis by two fold serial microbroth dilution method. The data set is classed as functional. Put shortly: as §2
In the next data set the test system is Aspergillus fumigatus. As to the kind of experiment: Antifungal activity against Aspergillus fumigatus by two fold serial microbroth dilution method. The data set is classed as functional. A digest of the protocol:
as §2

Data set [10] in a line: Cytotoxicity against human A549 cells assessed as cell viability at 64 ug/ml incubated for 24 hrs by MTT assay relative to control. The data set is classed as cell-based. Particulars: read-out: Activity. Put shortly:
(§3)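 A549 lung cancer cells and BEAS-2B normal lung epithelial cells were exposed to the compound at a range of concentrations up to 64 μg/mL for 24 h. Viability was read by colorimetric MTT cell proliferation assay. Doxorubicin at 0.5 µM served as positive control.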
On the technique in general: Formazan colour is commonly taken as a measure of viable cells.

Data set [11] in a line: Cytotoxicity against human BEAS2B cells assessed as cell viability at 64 ug/ml incubated for 24 hrs by MTT assay relative to control. The data set is classed as cell-based. Particulars: BEAS-2B cells, read-out: Activity. A digest of the protocol:
as §3

Data set [12] deals with Enterococcus faecalis. As to the kind of experiment: Antibacterial activity against Enterococcus faecalis measured after 16 passages by microbroth dilution method. The data set is classed as functional, organism-based.
The test system of data set [13] is Enterococcus faecalis. As to the kind of experiment: Bactericidal activity against Enterococcus faecalis assessed as log10 reduction in CFU at MIC to 6XMIC by time kill kinetics analysis. The data set is classed as functional. A digest of the protocol:
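E. faecalis was exposed to the compound at MIC and 6 × MIC. Viable counts (log CFU/mL) were followed over time.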

Data set [14] concerns Enterococcus faecalis. As to the kind of experiment: Induction of cell membrane permeabilization in Enterococcus faecalis at 12XMIC measured after 60 mins by PI staining based fluorescence assay. The data set is classed as organism-based. A digest of the protocol:
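E. faecalis cells were treated with the compound at 12 × MIC in the presence of propidium iodide, which enters only compromised cells and fluoresces on binding dsDNA. Fluorescence at 617 nm was followed over time, to about 120 min.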

Data set [15] has as its system DNA. As to the kind of experiment: Binding affinity to Enterococcus faecalis DNA assessed as hyperchromic effect by UV-visible spectrophotometric method. The data set is classed as nucleic-acid assay.
Data set [16] deals with DNA. As to the kind of experiment: Binding affinity to Enterococcus faecalis DNA assessed as decrease in maximum absorption of DNA-NR complex at 530 nm by neutral red dye based absorption spectral assay. The data set is classed as nucleic-acid assay.
In a further data set the target is Albumin (Homo sapiens, UniProt P02768). Briefly: Binding affinity to HSA by UV-visible spectrophotometric method. Particulars: isolated protein. The data set is classed as ADME.
In data set [17] the test system is DNA. As to the kind of experiment: Binding affinity to Enterococcus faecalis DNA assessed as blue shift by UV-visible spectrophotometric method. The data set is classed as nucleic-acid assay.
Data set [18] has as its system DNA. Briefly: Binding affinity to Enterococcus faecalis DNA assessed as increase in absorption peak at 460 nm by neutral red dye based absorption spectral assay. The data set is classed as nucleic-acid assay.

Molecules are shown by their SMILES. Converted amounts (≈) assume the structure as drawn. The source made the active and inactive calls. No cut-off for these calls is given here.

Chain of Albumin (P02768 whole entry): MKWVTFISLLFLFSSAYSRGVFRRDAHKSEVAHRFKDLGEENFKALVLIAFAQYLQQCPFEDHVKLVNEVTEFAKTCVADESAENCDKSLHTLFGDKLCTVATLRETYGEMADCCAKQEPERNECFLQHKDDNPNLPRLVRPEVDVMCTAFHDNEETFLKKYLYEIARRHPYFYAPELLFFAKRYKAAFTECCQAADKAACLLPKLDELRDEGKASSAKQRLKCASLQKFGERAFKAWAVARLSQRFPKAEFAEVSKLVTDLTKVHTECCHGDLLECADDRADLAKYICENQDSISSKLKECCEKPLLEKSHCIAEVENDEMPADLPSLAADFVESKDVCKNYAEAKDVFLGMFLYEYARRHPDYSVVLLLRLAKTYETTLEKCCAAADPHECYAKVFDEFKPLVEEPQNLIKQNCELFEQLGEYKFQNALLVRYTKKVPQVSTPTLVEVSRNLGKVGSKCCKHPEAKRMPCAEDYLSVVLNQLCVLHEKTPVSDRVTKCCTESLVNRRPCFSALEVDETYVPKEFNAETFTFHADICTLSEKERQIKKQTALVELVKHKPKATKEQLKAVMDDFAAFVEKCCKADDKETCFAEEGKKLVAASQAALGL

`CCc1nccn1-c1ccnc(NS(=O)(=O)c2ccc(N)cc2)n1`: the minimal inhibitory concentration (MIC) (in general, the lowest concentration found to suppress growth) against Staphylococcus aureus [1] was 128 µg/mL (≈ 372 µM); in the data set on Staphylococcus aureus [2] it was 128 µg/mL (≈ 372 µM); against Staphylococcus aureus [3], 128 µg/mL (≈ 372 µM); in the data set on Enterococcus faecalis [4] it was 64 µg/mL (≈ 186 µM); against Klebsiella pneumoniae, 64 µg/mL (≈ 186 µM); against Escherichia coli [5], 128 µg/mL (≈ 372 µM). Also, the MIC turned out to be 512 µg/mL (≈ 1490 µM) against Escherichia coli [6]; 128 µg/mL (≈ 372 µM) with Pseudomonas aeruginosa [7]; 128 µg/mL (≈ 372 µM) against Pseudomonas aeruginosa [8]; 64 µg/mL (≈ 186 µM) against Acinetobacter baumannii; 64 µg/mL (≈ 186 µM) in the data set on Staphylococcus aureus [9].
Turning to `Nc1ccc(S(=O)(=O)Nc2nccc(-n3ccc4ccccc43)n2)cc1`, the MIC in the data set with Staphylococcus aureus [1] came out at 2 µg/mL (≈ 5.47 µM); against Staphylococcus aureus [2], 32 µg/mL (≈ 87.6 µM); against Staphylococcus aureus [3] it was 4 µg/mL (≈ 10.9 µM); in the data set with Enterococcus faecalis [4], 1 µg/mL (≈ 2.74 µM); with Klebsiella pneumoniae, 32 µg/mL (≈ 87.6 µM); in the data set on Escherichia coli [5], 32 µg/mL (≈ 87.6 µM). The minimal inhibitory concentration (MIC) is 32 µg/mL (≈ 87.6 µM) against Escherichia coli [6]; 8 µg/mL (≈ 21.9 µM) against Pseudomonas aeruginosa [7]; 1 µg/mL (≈ 2.74 µM) against Pseudomonas aeruginosa [8]; 2 to 8 µg/mL (≈ 5.47 to 21.9 µM) in the data set on Candida albicans; 2 to 8 µg/mL (≈ 5.47 to 21.9 µM) in the data set with Candida tropicalis; 2 to 8 µg/mL (≈ 5.47 to 21.9 µM) against Aspergillus fumigatus. The minimum inhibitory concentration (MIC) against Staphylococcus aureus [9] was found to be 8 µg/mL (≈ 21.9 µM). In addition, the viability at 24 h, 64 ug/ml in [10] and in [11] was 70% in each case. Moreover, the outcome in the data set on Enterococcus faecalis [12], in the data set with Enterococcus faecalis [14], in the data set on DNA [15], in the data set on DNA [16], in the data set with DNA [17] and in the data set on DNA [18] was Active. In addition, the Activity with Enterococcus faecalis [13] was >3 log10CFU/ml; at Albumin, “Active”.
With `Nc1ccc(S(=O)(=O)Nc2nccc(-n3ccc4cc(Br)ccc43)n2)cc1`, the MIC against Staphylococcus aureus [1] is 4 µg/mL (≈ 9 µM); against Staphylococcus aureus [2], 64 µg/mL (≈ 144 µM); against Staphylococcus aureus [3], 2 µg/mL (≈ 4.5 µM); against Enterococcus faecalis [4], 4 µg/mL (≈ 9 µM); in the data set with Klebsiella pneumoniae it was 32 µg/mL (≈ 72 µM); against Escherichia coli [5], 4 µg/mL (≈ 9 µM). The minimum inhibitory concentration (MIC) was 2 µg/mL (≈ 4.5 µM) in the data set with Escherichia coli [6]; 4 µg/mL (≈ 9 µM) against Pseudomonas aeruginosa [7]; 4 µg/mL (≈ 9 µM) with Pseudomonas aeruginosa [8]; 128 µg/mL (≈ 288 µM) with Acinetobacter baumannii; 2 to 8 µg/mL (≈ 4.5 to 18 µM) in the data set on Candida albicans; 2 to 8 µg/mL (≈ 4.5 to 18 µM) against Candida tropicalis. Further, the results for the minimum inhibitory concentration (MIC) against Aspergillus fumigatus and against Staphylococcus aureus [9] were 2 to 8 µg/mL (≈ 4.5 to 18 µM) and 16 µg/mL (≈ 36 µM), respectively.
Regarding `Nc1ccc(S(=O)(=O)Nc2nccc(-n3cncn3)n2)cc1`, the MIC against Staphylococcus aureus [1] came out at 128 µg/mL (≈ 403 µM); with Staphylococcus aureus [2], 512 µg/mL (≈ 1610 µM); against Staphylococcus aureus [3], 256 µg/mL (≈ 807 µM); in the data set on Enterococcus faecalis [4], 256 µg/mL (≈ 807 µM); in the data set with Klebsiella pneumoniae, 32 µg/mL (≈ 101 µM); with Escherichia coli [5], 128 µg/mL (≈ 403 µM). For the same compound, the MIC turned out to be 256 µg/mL (≈ 807 µM) in the data set with Escherichia coli [6]; 4 µg/mL (≈ 12.6 µM) against Pseudomonas aeruginosa [7]; 32 µg/mL (≈ 101 µM) with Pseudomonas aeruginosa [8]; 128 µg/mL (≈ 403 µM) against Acinetobacter baumannii; 8 µg/mL (≈ 25.2 µM) with Candida albicans; 64 µg/mL (≈ 202 µM) against Staphylococcus aureus [9].
As for `CC(C)c1nccn1-c1ccnc(NS(=O)(=O)c2ccc(N)cc2)n1`, the MIC worked out at 32 µg/mL (≈ 89.3 µM) against Staphylococcus aureus [1]; 256 µg/mL (≈ 714 µM) against Staphylococcus aureus [2]; 256 µg/mL (≈ 714 µM) against Staphylococcus aureus [3]; 128 µg/mL (≈ 357 µM) with Enterococcus faecalis [4]; 256 µg/mL (≈ 714 µM) against Klebsiella pneumoniae; 64 µg/mL (≈ 179 µM) against Escherichia coli [5]. The MIC is 128 µg/mL (≈ 357 µM) against Escherichia coli [6]; 128 µg/mL (≈ 357 µM) in the data set with Pseudomonas aeruginosa [7]; 32 µg/mL (≈ 89.3 µM) in the data set with Pseudomonas aeruginosa [8]; 64 µg/mL (≈ 179 µM) with Acinetobacter baumannii; 32 µg/mL (≈ 89.3 µM) against Staphylococcus aureus [9].
`Cc1cc2ncn(-c3ccnc(NS(=O)(=O)c4ccc(N)cc4)n3)c2cc1C`: the MIC in the data set on Staphylococcus aureus [1] amounted to 64 µg/mL (≈ 162 µM); in the data set on Staphylococcus aureus [2], 256 µg/mL (≈ 649 µM); in the data set on Staphylococcus aureus [3], 256 µg/mL (≈ 649 µM); against Enterococcus faecalis [4], 256 µg/mL (≈ 649 µM); against Klebsiella pneumoniae it was 256 µg/mL (≈ 649 µM); against Escherichia coli [5], 256 µg/mL (≈ 649 µM). Further, the minimal inhibitory concentration (MIC) came out at 512 µg/mL (≈ 1300 µM) against Escherichia coli [6]; 256 µg/mL (≈ 649 µM) in the data set on Pseudomonas aeruginosa [7]; 128 µg/mL (≈ 324 µM) in the data set on Pseudomonas aeruginosa [8]; 128 µg/mL (≈ 324 µM) against Acinetobacter baumannii; 128 µg/mL (≈ 324 µM) against Staphylococcus aureus [9].
`Cc1ncc([N+](=O)[O-])n1-c1ccnc(NS(=O)(=O)c2ccc(N)cc2)n1`: the minimum inhibitory concentration (MIC) in the data set on Staphylococcus aureus [1] was 64 µg/mL (≈ 170 µM); against Staphylococcus aureus [2] it was 128 µg/mL (≈ 341 µM); in the data set with Staphylococcus aureus [3] it was 128 µg/mL (≈ 341 µM); against Enterococcus faecalis [4], 128 µg/mL (≈ 341 µM); with Klebsiella pneumoniae, 64 µg/mL (≈ 170 µM); against Escherichia coli [5], 128 µg/mL (≈ 341 µM). In addition, the MIC was found to be 256 µg/mL (≈ 682 µM) in the data set on Escherichia coli [6]; 256 µg/mL (≈ 682 µM) against Pseudomonas aeruginosa [7]; 128 µg/mL (≈ 341 µM) with Pseudomonas aeruginosa [8]; 64 µg/mL (≈ 170 µM) against Acinetobacter baumannii; 128 µg/mL (≈ 341 µM) against Staphylococcus aureus [9].
